Published values gathered from unrelated publications.
Protocols differ between the studies behind these lines.
SLC6A3: Sodium-dependent dopamine transporter (SLC6A3, Homo sapiens, UniProt Q01959)
PDE10A: cAMP and cAMP-inhibited cGMP 3',5'-cyclic phosphodiesterase 10A (PDE10A, Homo sapiens, UniProt Q9Y233)

CCN1/C(=C/C(C)=O)Sc2ccc(F)cc21
inhibition (SLC6A3; ligand displacement; radioligand; 10 µM): 1.26%

OC[C@@]12C[C@@H]1[C@@H](n1cnc3c(NCCCCCCc4ccccc4)nc(I)nc31)[C@H](O)[C@@H]2O
inhibition (SLC6A3; ligand displacement; radioligand; 10 µM): 79%

NC/C(=C\F)COc1cccc(Cn2c(=S)[nH]c(=O)c3[nH]cnc32)c1
inhibition (D(3) dopamine receptor (DRD3, Homo sapiens, UniProt P35462); ligand displacement; radioligand; 10 µM): < 50%

COc1cc2ncnc(Cc3cccc(-c4ccccc4)c3C)c2cc1OC
inhibition (PDE10A; enzyme activity; inhibitor; FP; 0.1 µM): 54%

N#CC[C@@]12C[C@@H]1[C@@H](n1cnc3c(NCCCCCc4ccccc4)nc(C#Cc4ccc(Cl)s4)nc31)[C@H](O)[C@@H]2O
inhibition (SLC6A3; ligand displacement; radioligand; 10 µM): 7%

c1ccc(-c2cccc(Cc3nccc4ccccc34)c2)cc1
inhibition (PDE10A; enzyme activity; inhibitor; FP; 0.1 µM): 0%

CCOC(=O)[C@@]12C[C@@H]1[C@@H](n1cnc3c(NCCCCc4ccccc4)nc(I)nc31)[C@H](O)[C@@H]2O
inhibition (SLC6A3; ligand displacement; radioligand; 10 µM): 19%

COc1cc2ncnc(Cc3cccc(-c4ccccc4OC)c3)c2cc1OC
inhibition (PDE10A; enzyme activity; inhibitor; FP; 0.1 µM): 31%

Cc1cc(F)cc2c(CCC(=O)N[C@@H]3C(=O)NC[C@H]3O)c(-c3ccc(F)cc3)[nH]c12
inhibition (SLC6A3; cell-free assay; 10 µM): 17%

CCOC(=O)[C@@]12C[C@@H]1[C@@H](n1cnc3c(NCCCCCCc4ccccc4)nc(C#Cc4ccc(Cl)s4)nc31)[C@H](O)[C@@H]2O
inhibition (SLC6A3; ligand displacement; radioligand; 10 µM): 23%

COc1cc2ncnc(Cc3cccc(-c4ccccc4)c3)c2cc1OC
inhibition (PDE10A; enzyme activity; inhibitor; FP; 0.1 µM): 63%

CC(C)C[C@H](NC(=O)[C@@H](NC(=O)[C@@H](NC(=O)[C@@H]1CCCN1C(=O)[C@@H](N)CCC(=O)O)C(C)C)[C@@H](C)O)C(=O)N[C@H](C(=O)O)[C@@H](C)O
inhibition (Angiotensin-converting enzyme (ACE, Homo sapiens, UniProt P12821); enzyme activity; inhibitor; 1.4 mM): 47.2%

CNC(=O)[C@@]12C[C@@H]1[C@@H](n1cnc3c(NCc4cccc(Cl)c4)nc(C#Cc4ccc(Cl)s4)nc31)[C@H](O)[C@@H]2O
inhibition (SLC6A3; ligand displacement; radioligand; 10 µM): 75%

COc1ccc2c(Cc3cccc(-c4ccccc4)c3)nccc2c1
inhibition (PDE10A; enzyme activity; inhibitor; FP; 0.1 µM): 3%

CCOC(=O)[C@@]12C[C@@H]1[C@@H](n1cnc3c(Nc4ccccc4)nc(C#Cc4ccc(Cl)s4)nc31)[C@H](O)[C@@H]2O
inhibition (SLC6A3; ligand displacement; radioligand; 10 µM): 89%

Cc1cc(O)c(-c2ccc([C@@H](C)CN(C)C)cc2)c2c1[nH]c(=O)c1sccc12
inhibition (Ephrin type-B receptor 4 (EPHB4, Homo sapiens, UniProt P54760); cell-free assay; inhibitor; 0.1 µM): -4.58%

c1ccc2c(Cc3ccc4cnn(C5COC5)c4c3)nccc2c1
inhibition (PDE10A; enzyme activity; inhibitor; FP; 0.1 µM): 6%

C#Cc1cc(-c2cc(Nc3nc(N[C@@H](C)c4ccc(F)cn4)ncc3Cl)n[nH]2)ccc1C=O
inhibition (Dual specificity protein kinase CLK4 (CLK4, Homo sapiens, UniProt Q9HAZ1); enzyme activity; inhibitor; 0.2 µM): 53.5%
